Calls of active or inactive are those of the source. The calls are words filed in the database; no cut-off is given here.

The test system of data set [1] is Lipid bilayer. The data set can be described thus: Binding affinity to 1,2-dimyristoyl-sn-glycero-3-phosphocholine bilayer assessed as change in main phase transition temperature at low concentration by differential scanning calorimetry. The class given is physicochemical. The essentials: (§1)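 Differential scanning calorimetry on 15 mM multilamellar DMPC vesicles in 50 mM sodium phosphate (ionic strength 154 mM with NaCl, pH 7.5). Terpenoid added in MeOH (below 10 μL); the x = 0 control received 10 μL MeOH. Terpenoid mole fraction varied from 0 to 0.15. Main-transition Tm, pretransition temperature and transition enthalpy were read from the thermograms.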
Background: In DSC, transitions show as peaks or steps in heat flow.

The test system of data set [2] is Lipid bilayer. The data set can be described thus: Binding affinity to 1,2-dimyristoyl-sn-glycero-3-phosphocholine bilayer assessed as decrease in main phase transition temperature at high concentration by differential scanning calorimetry (reference value: 24.4 deg C). The class given is physicochemical. A digest of the protocol:
as §1

Data set [3] can be described thus: 1,2-dimyristoyl-sn-glycero-3-phosphocholine bilayer-water partition coefficient, K of the compound at 300 uM by isothermal titration calorimetry at 35 deg C. The class given is physicochemical. Particulars: DMPC vesicles/water. The essentials: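 DMPC vesicles hydrated in 50 mM sodium phosphate (ionic strength 154 mM with NaCl, pH 7.5), extruded at 35 °C through 100 nm filters. Lipid suspension (1–20 mM) injected in small aliquots into ~300 μM terpenoid in the ITC cell (1.409 mL). Integrated heats per injection fitted with a dilution-heat term to give K and ΔH. ΔG0 = −RTln(55.5K). ΔCP from linear regression of ΔH versus temperature.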
(In general: ITC needs no label: the signal is the heat of the interaction.)

The test system of data set [4] is Lipid bilayer. The data set can be described thus: Binding affinity to 1,2-dimyristoyl-sn-glycero-3-phosphocholine bilayer assessed as increase in pre-transition temperature at low concentration by differential scanning calorimetry (reference value: 12.7 deg C). The class given is physicochemical. A digest of the protocol: as §1
Data set [5] concerns Lipid bilayer. The data set can be described thus: Binding affinity to Me-5-DSA labelled 1,2-dimyristoyl-sn-glycero-3-phosphocholine bilayer containing assessed as change in membrane fluidity by electron paramagnetic resonance spectroscopy. The essentials: (§2)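 DMPC membranes carrying a spin label, either pure or with terpenoid at 15 mol % (Me-5-DSA also over a concentration series). Samples held in hematocrit tubes and equilibrated 10 min at 35 °C. X-band spectra (~9.4 GHz, ~2 mW, 100 kHz modulation, 1 G amplitude), usually five scans summed. Order parameter from hyperfine splittings. Rotational correlation times from central-line width and line heights as a fluidity measure.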

The test system of data set [6] is Lipid bilayer. The data set can be described thus: Binding affinity to Me-16-DSA labelled 1,2-dimyristoyl-sn-glycero-3-phosphocholine bilayer containing assessed as change in membrane fluidity by electron paramagnetic resonance spectroscopy. A digest of the protocol: as §2
The test system of data set [7] is Lipid bilayer. The data set can be described thus: Binding affinity to 5-DSA labelled 1,2-dimyristoyl-sn-glycero-3-phosphocholine bilayer containing assessed as change in membrane fluidity by electron paramagnetic resonance spectroscopy. A digest of the protocol:
as §2

Data set [8] relates to Lipid bilayer. The data set can be described thus: Binding affinity to CSL labelled 1,2-dimyristoyl-sn-glycero-3-phosphocholine bilayer containing assessed as change in membrane fluidity by electron paramagnetic resonance spectroscopy. The essentials: as §2

For the compound `C=C(C)[C@H]1CC=C(C)CC1` [D-LIMONENE], in the data set on Lipid bilayer [1], the Activity entry is reported as “Not Active”. Moreover, the T came to 16.3 °C with Lipid bilayer [2] and 14.5 °C in the data set on Lipid bilayer [4]. For the same compound, the Ko in data set [3] is 10900 M⁻¹. Besides, the result in the data set with Lipid bilayer [5], in the data set on Lipid bilayer [6], with Lipid bilayer [7] and in the data set on Lipid bilayer [8] was inactive.

Regarding `C=C(C)C1CC=C(C=O)CC1` (stereo not drawn) [PERILLALDEHYDE], the Activity entry in the data set with Lipid bilayer [1] is “Not Active”. Also, in the data set with Lipid bilayer [2], the T was determined as 19.4 °C. In data set [3], this compound yielded a Ko of 215 M⁻¹. Moreover, the outcome in the data set on Lipid bilayer [5], in the data set with Lipid bilayer [6], in the data set on Lipid bilayer [7] and in the data set with Lipid bilayer [8] was inactive.

With `C=C(C)[C@@H]1CC=C(C(=O)O)CC1` [PERILLIC ACID], in data set [3], the Activity result was “Not Active”.

In the case of `C=C(C)[C@@H]1CC=C(CO)CC1` [PERILLYL ALCOHOL], the Activity entry in the data set with Lipid bilayer [1] is “Not Active”. The T in the data set with Lipid bilayer [2] is 19.4 °C. The Ko in data set [3] is 305 M⁻¹. Besides, the result in the data set with Lipid bilayer [5], in the data set on Lipid bilayer [6], with Lipid bilayer [7] and in the data set on Lipid bilayer [8] was inactive.

Source of the values: ChEMBL document CHEMBL2010686, “Influence of the active compounds of Perilla frutescens leaves on lipid membranes” (J Nat Prod, 2012).
